The inhibition is the change of the read-out against control, counted positive when it falls. The IC50 is the concentration needed to halve the response being measured.

For one assay, the system named is Radical scavenging activity. Kind of assay: Antioxidant activity assessed as DPPH free radical scavenging activity at 250 uM. Type of assay: functional. The method in brief: (§1)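 Radical-scavenging assay run by previously reported methods. Percent inhibition was recorded after a 30 min incubation.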
(The DPPH test is a chemical assay of radical scavenging.)
For `CC(C)=CCc1c(O[C@@H]2O[C@H](CO)[C@@H](O)[C@H](O)[C@H]2O)cc(O)c2c1O[C@H](c1ccc(O)cc1)[C@@H](O)C2=O`, the inhibition turned out to be 34.6%.

As for `CC(C)=CCc1c(O)cc(O)c2c1O[C@@H](c1ccc(O)cc1)[C@@H](O)C2=O`, the inhibition is 20.9%.

`O=c1c(O[C@@H]2O[C@H](CO)[C@@H](O)[C@H](O)[C@H]2O)c(-c2ccc(O)cc2)oc2cc(O)cc(O)c12`: the inhibition turned out to be 5.7%.

As for `O=c1c(O[C@@H]2O[C@H](CO)[C@H](O)[C@H](O)[C@H]2O)c(-c2ccc(O)cc2)oc2cc(O)cc(O)c12`, the inhibition worked out at 4.5%.

In another assay the test system is Radical scavenging activity. The experiment in a line: Antioxidant activity assessed as DPPH free radical scavenging activity. In kind it is functional. A digest of the protocol:
as §1
With `O=c1c(O[C@@H]2O[C@H](CO)[C@@H](O)[C@H](O)[C@H]2O)c(-c2ccc(O)c(O)c2)oc2cc(O)cc(O)c12` [ISOQUERCETIN], the IC50 turned out to be 32.2 µM.

For VITAMIN E, the IC50 was 8.3 µM.

Regarding `CC(C)(O)CCc1c(O[C@@H]2O[C@H](CO)[C@@H](O)[C@H](O)[C@H]2O)cc(O)c2c(=O)c(O)c(-c3ccc(O)cc3)oc12` [AMURENSIN], the IC50 worked out at 88.3 µM.

The next assay addresses T1, Tyrosinase (Homo sapiens) (UniProt P14679).
T1 sequence (whole entry): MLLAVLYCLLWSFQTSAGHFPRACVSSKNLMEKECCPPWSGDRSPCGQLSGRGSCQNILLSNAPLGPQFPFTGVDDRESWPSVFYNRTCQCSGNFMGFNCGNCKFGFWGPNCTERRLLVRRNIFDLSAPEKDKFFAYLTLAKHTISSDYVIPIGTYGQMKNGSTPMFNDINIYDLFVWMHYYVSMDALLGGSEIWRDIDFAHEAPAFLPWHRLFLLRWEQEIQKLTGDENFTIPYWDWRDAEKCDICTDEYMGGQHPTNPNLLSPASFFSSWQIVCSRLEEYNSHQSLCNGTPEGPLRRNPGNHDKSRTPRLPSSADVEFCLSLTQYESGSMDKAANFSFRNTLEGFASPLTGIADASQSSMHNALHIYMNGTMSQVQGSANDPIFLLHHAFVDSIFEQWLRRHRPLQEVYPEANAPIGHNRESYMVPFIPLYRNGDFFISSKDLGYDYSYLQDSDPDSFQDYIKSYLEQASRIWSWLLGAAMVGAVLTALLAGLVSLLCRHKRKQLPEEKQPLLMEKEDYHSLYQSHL
Kind of assay: Inhibition of tyrosinase at 333 uM.
For the molecule `CC[C@H](CC[C@@H](C)[C@H]1CC[C@H]2[C@@H]3CC=C4C[C@@H](O)CC[C@]4(C)[C@H]3CC[C@]12C)C(C)C`, the inhibition stood at 14.3%.

`CC(C)(O)CCc1c(O[C@@H]2O[C@H](CO)[C@@H](O)[C@H](O)[C@H]2O)cc(O)c2c(=O)c(O)c(-c3ccc(O)cc3)oc12` [AMURENSIN]: the inhibition came out at 15.4%.

Turning to `CC1(C)O[C@H]2CC(=O)OC[C@]23[C@H]2CC[C@@]4(C)[C@H](c5ccoc5)OC(=O)[C@H]5O[C@]54[C@]2(C)C(=O)C[C@@H]13`, the inhibition came to 3.6%.

With `C=C(C)[C@@H]1CC[C@]2(C)CC[C@]3(C)[C@H](CC[C@@H]4[C@@]5(C)CCC(=O)C(C)(C)[C@@H]5CC[C@]43C)[C@@H]12`, the inhibition was -2.4%.

The values above are taken from ChEMBL document CHEMBL1146595, “Constituents from the leaves of Phellodendron amurense var. wilsonii and their bioactivity” (J Nat Prod, 2003).
